Test results taken from ChEMBL document CHEMBL1143334, “Peri-substituted hexahydro-indolones as novel, potent and selective human EP3 receptor antagonists” (Bioorg Med Chem Lett, 2009).
Values after ≈ are worked out from the molar mass of the structure shown. Active and inactive are the calls of the source. The rule behind the calls is not given here.

Experiments:
[1] = target: T1, Prostaglandin E2 receptor EP3 subtype (Homo sapiens, UniProt P43115); experiment: Displacement of [3H]PGE2 from human EP3 receptor
T1 sequence (P43115 whole entry): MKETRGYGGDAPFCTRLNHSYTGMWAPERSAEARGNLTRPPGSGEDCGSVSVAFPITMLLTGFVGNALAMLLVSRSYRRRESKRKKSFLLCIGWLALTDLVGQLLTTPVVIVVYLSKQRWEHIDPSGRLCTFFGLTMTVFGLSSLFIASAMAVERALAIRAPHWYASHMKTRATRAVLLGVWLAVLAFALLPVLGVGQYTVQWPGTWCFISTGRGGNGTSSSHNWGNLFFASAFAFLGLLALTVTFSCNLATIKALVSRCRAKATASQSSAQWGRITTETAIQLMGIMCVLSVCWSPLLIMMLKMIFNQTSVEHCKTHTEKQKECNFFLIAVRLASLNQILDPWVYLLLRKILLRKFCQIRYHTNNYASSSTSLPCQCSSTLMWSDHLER
Method in brief: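 Displacement of [3H]-PGE2 from human EP3 receptor membrane preparations was run in buffer. IC50 values come from at least three experiments each.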

[2] = target: T2, Prostaglandin E2 receptor EP3 subtype (Homo sapiens) (UniProt P43115); experiment: Ratio of IC50 for human EP3 receptor in presence of 10% human serum to IC50 for human EP3 receptor in buffer
T2 sequence (whole entry): T1 sequence (P43115 whole entry)
Method in brief: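 Displacement of [3H]-PGE2 from human EP3 membrane preparations was run both with 10% human serum and in buffer alone. Fold-shift is IC50 with serum divided by IC50 in buffer.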

[3] = Metabolic stability in rat liver microsomes after 30 mins; type: ADME, Microsome; conditions: read-out: Stability
Method in brief: (§1)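 Compound was incubated 30 min with liver microsomes from each species. Percent parent remaining was measured by LC/MS/MS.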

[4] = Metabolic stability in human liver microsomes after 30 mins; type: ADME, Microsome; conditions: read-out: Stability; method in brief: as §1
[5] = target: Prostaglandin E2 receptor EP2 subtype (Homo sapiens, UniProt P43116); experiment: Binding affinity to human EP2 receptor at 20 uM by radioligand binding assay
[6] = target: T1, Prostaglandin E2 receptor EP3 subtype; experiment: Antagonist activity at human EP3 receptor expressed in CHO-K1 cells assessed as reversal of inhibition of forskolin-induced cAMP production; type: functional, cell-based
Method in brief: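 CHO-K1 cells stably expressing human EP3 were exposed to increasing test compound concentrations for 10 min at 37 °C, with 5 μM forskolin plus 5 nM PGE2 present. Read-out was the block of PGE2's inhibition of the forskolin-induced cAMP rise, giving IC50.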

Homo sapiens [7] = organism: Homo sapiens; experiment: Selectivity of human EP4 receptor over human EP3 receptor
Homo sapiens [8] = organism: Homo sapiens; experiment: Selectivity of human EP1 receptor over human EP3 receptor
[9] = target: T3, Prostaglandin E2 receptor EP1 subtype (Homo sapiens) (UniProt P34995); experiment: Binding affinity to human EP1 receptor at 20 uM by radioligand binding assay
T3 sequence (whole entry): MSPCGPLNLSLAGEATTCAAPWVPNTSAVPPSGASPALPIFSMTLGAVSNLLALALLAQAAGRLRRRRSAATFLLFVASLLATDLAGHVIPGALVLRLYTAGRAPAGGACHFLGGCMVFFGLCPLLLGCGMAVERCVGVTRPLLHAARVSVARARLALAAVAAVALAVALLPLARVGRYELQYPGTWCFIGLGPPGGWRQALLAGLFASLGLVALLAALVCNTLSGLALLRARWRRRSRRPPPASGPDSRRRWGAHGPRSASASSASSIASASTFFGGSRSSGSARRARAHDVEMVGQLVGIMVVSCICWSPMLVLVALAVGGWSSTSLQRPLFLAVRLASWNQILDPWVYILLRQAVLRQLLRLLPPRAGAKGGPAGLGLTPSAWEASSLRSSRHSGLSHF

[10] = target: T4, Prostaglandin E2 receptor EP4 subtype (Homo sapiens, UniProt P35408); experiment: Binding affinity to human EP4 receptor at 20 uM by radioligand binding assay
Homo sapiens [11] = organism: Homo sapiens; experiment: Selectivity of human EP2 receptor over human EP3 receptor
Homo sapiens [12] = organism: Homo sapiens; experiment: Selectivity of human FP receptor over human EP3 receptor
[13] = target: Prostaglandin F2-alpha receptor (Homo sapiens, UniProt P43088); experiment: Binding affinity to human FP receptor by radioligand binding assay
[14] = target: T5, Prostaglandin E2 receptor EP1 subtype (Homo sapiens, UniProt P34995); experiment: Binding affinity to human EP1 receptor by radioligand binding assay
T5 sequence (P34995 whole entry): T3 sequence (whole entry)

[15] = target: T4, Prostaglandin E2 receptor EP4 subtype; experiment: Binding affinity to human EP4 receptor by radioligand binding assay
[16] = Aqueous solubility in 50 mM PSB buffer at pH 7.4 by HPLC analysis; type: physicochemical
Method in brief: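 Samples were stirred overnight in 50 mM PSB buffer, pH 7.4, then filtered. Concentration was measured by HPLC against a 5-point standard curve, giving thermodynamic solubility.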

Prostaglandin F2-alpha receptor, sequence (P43088 whole entry): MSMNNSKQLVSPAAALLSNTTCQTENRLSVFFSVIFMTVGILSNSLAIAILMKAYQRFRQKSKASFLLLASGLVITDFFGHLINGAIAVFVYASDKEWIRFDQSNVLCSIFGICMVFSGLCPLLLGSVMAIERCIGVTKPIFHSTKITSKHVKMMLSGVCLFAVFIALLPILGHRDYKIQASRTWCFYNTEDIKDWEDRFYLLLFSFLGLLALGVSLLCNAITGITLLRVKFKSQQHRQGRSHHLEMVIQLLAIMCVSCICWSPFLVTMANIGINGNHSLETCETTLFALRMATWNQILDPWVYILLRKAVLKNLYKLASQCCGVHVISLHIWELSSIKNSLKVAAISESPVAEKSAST
Prostaglandin E2 receptor EP2 subtype, sequence (P43116 whole entry): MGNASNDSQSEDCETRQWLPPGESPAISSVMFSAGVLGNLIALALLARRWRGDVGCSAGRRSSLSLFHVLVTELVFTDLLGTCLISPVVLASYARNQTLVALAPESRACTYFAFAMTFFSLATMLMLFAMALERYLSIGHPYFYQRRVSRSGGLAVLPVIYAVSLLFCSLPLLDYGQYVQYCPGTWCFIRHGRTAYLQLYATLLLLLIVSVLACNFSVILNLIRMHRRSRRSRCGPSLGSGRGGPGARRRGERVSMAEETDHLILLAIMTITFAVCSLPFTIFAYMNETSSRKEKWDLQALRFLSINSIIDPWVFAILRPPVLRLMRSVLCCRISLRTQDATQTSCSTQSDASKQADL
T4 sequence (P35408 whole entry): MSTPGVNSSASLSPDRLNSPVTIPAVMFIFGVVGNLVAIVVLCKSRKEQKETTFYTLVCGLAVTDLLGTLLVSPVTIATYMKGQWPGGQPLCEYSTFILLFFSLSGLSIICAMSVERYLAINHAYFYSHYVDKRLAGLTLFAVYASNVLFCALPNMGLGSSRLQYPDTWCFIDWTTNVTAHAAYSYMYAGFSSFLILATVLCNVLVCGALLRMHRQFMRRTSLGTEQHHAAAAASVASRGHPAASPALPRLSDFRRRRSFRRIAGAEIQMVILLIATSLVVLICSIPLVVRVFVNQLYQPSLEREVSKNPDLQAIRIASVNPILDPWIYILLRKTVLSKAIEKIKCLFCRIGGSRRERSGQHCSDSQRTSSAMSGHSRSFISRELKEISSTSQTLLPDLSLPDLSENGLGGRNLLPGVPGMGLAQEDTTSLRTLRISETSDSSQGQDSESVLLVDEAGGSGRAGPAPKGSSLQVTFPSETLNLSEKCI

Row | IC50 [1] [nM] | fold change (FC) [2] | remaining at 0.5 h [3] [%] | remaining at 0.5 h [4] [%] | SMILES | also measured
1 | 3.8 | 33.7 | – | – | CC12CCCC(/C=C/C(=O)NS(=O)(=O)c3cc(F)cc(F)c3)=C1N(Cc1cccc(Cl)c1Cl)C(=O)C2 (configuration not stated) | –
2 | 13.4 | 6.9 | 68 | 75 | CC12CCCC(/C=C/C(=O)NS(=O)(=O)c3ccc(Cl)s3)=C1N(Cc1ccc(Cl)cc1Cl)C(=O)C2 (configuration not stated) | –
3 | 6.4 | 4.8 | 64 | 62 | COc1cccc(CN2C(=O)CC3(C)CCCC(/C=C/C(=O)NS(=O)(=O)c4cc(Cl)c(Cl)s4)=C23)c1 (configuration not stated) | Activity [5]: inactive; IC50 [6]: 5.8 nM; Selectivity ratio (Homo sapiens [7]): > 1000; Selectivity ratio (Homo sapiens [8]): > 1000; Activity [9]: inactive; Activity [10]: inactive; Selectivity ratio (Homo sapiens [11]): > 1000; Selectivity ratio (Homo sapiens [12]): > 1000; IC50 [13]: 6100 nM
4 | 1.8 | 33.2 | – | – | CC12CCCC(CCC(=O)NS(=O)(=O)c3cc(F)c(F)cc3F)=C1N(Cc1ccc(F)c(F)c1)C(=O)C2 (configuration not stated) | –
5 | 2.3 | 38.4 | 60 | 58 | CC12CCCC(/C=C/C(=O)NS(=O)(=O)c3cc(Cl)c(Cl)s3)=C1N(Cc1ccc(Cl)cc1Cl)C(=O)C2 (configuration not stated) | –
6 | 12.9 | 4.2 | 42 | 76 | COc1cccc(CN2C(=O)CC3(C)CCCC(/C=C/C(=O)NS(=O)(=O)c4ccc(F)c(F)c4)=C23)c1 (configuration not stated) | IC50 [14]: 1400 nM; Activity [5]: inactive; Selectivity ratio (Homo sapiens [7]): > 1000; Selectivity ratio (Homo sapiens [8]): > 1000; IC50 [15]: 7500 nM; Selectivity ratio (Homo sapiens [11]): > 1000; Selectivity ratio (Homo sapiens [12]): > 1000; IC50 [13]: 6400 nM
7 | 57.2 | 25.2 | 79 | 78 | CC12CCCC(/C=C/C(=O)NS(=O)(=O)c3cccs3)=C1N(Cc1ccc(Cl)cc1Cl)C(=O)C2 (configuration not stated) | –
8 | 6.8 | 7.4 | 54 | 64 | CC12CCCC(/C=C/C(=O)NS(=O)(=O)c3cc(Cl)c(Cl)s3)=C1N(Cc1ccc3ccccc3c1)C(=O)C2 (configuration not stated) | IC50 [14]: 6900 nM; Activity [5]: inactive; Selectivity ratio (Homo sapiens [7]): > 1000; Selectivity ratio (Homo sapiens [8]): > 1000; Activity [10]: inactive; Selectivity ratio (Homo sapiens [11]): > 1000; Selectivity ratio (Homo sapiens [12]): > 1000; IC50 [13]: 10200 nM
9 | 2.5 | 15.9 | – | – | CC12CCCC(/C=C/C(=O)NS(=O)(=O)c3ccc(F)c(F)c3)=C1N(Cc1ccc(F)cc1)C(=O)C2 (configuration not stated) | –
10 | 84.1 | 5.4 | – | – | CC12CCCC(/C=C/C(=O)NS(=O)(=O)c3cc(F)cc(F)c3)=C1N(Cc1ccc(F)cc1)C(=O)C2 (configuration not stated) | Activity [5]: inactive; Selectivity ratio (Homo sapiens [7]): > 1000; Selectivity ratio (Homo sapiens [8]): > 1000; Activity [9]: inactive; Activity [10]: inactive; Selectivity ratio (Homo sapiens [11]): > 1000; Selectivity ratio (Homo sapiens [12]): > 1000; IC50 [13]: 4200 nM
11 | – | – | – | – | CC1C(=O)N(Cc2ccc(F)c(F)c2)c2c(/C=C/C(=O)NS(=O)(=O)c3cc(F)c(F)cc3F)cccc21 (configuration not stated) | solubility [16]: 1580 µg/mL (≈ 2950 µM)
12 | 5.6 | 26.8 | 45 | 68 | CC12CCCC(/C=C/C(=O)NS(=O)(=O)c3cc(Cl)cc(Cl)c3)=C1N(Cc1ccc(F)c(F)c1)C(=O)C2 (configuration not stated) | IC50 [6]: 3.2 nM
13 | 3.8 | 3 | 50 | 74 | CC12CCCC(/C=C/C(=O)NS(=O)(=O)c3cc(Cl)c(Cl)s3)=C1N(Cc1ccc(F)cc1)C(=O)C2 (configuration not stated) | Activity [5]: inactive; Selectivity ratio (Homo sapiens [7]): > 1000; Selectivity ratio (Homo sapiens [8]): > 1000; Activity [9]: inactive; Activity [10]: inactive; Selectivity ratio (Homo sapiens [11]): > 1000; Selectivity ratio (Homo sapiens [12]): > 1000; IC50 [13]: 27400 nM
14 | 9.2 | 217 | – | – | CC12CCCC(/C=C/C(=O)NS(=O)(=O)c3cc(F)cc(F)c3)=C1N(Cc1ccc(F)c(F)c1)C(=O)C2 (configuration not stated) | –
15 | 3.4 | 7.8 | – | – | CC12CCCC(/C=C/C(=O)NS(=O)(=O)c3ccc(F)c(F)c3)=C1N(Cc1cccc(Cl)c1Cl)C(=O)C2 (configuration not stated) | IC50 [6]: 3.5 nM
16 | 20.6 | 22 | – | – | COC(=O)C12CCCC(/C=C/C(=O)NS(=O)(=O)c3ccc(F)c(F)c3)=C1N(Cc1ccc(Cl)cc1Cl)C(=O)C2 (configuration not stated) | –
17 | 9.5 | 8.2 | 18 | 67 | CC12CCCC(/C=C/C(=O)NS(=O)(=O)c3cc(Cl)c(Cl)s3)=C1N(Cc1cccc(F)c1)C(=O)C2 (configuration not stated) | –
18 | 557 | 25.7 | – | – | C[C@]12CCC[C@@H](CCC(=O)NS(=O)(=O)c3cc(F)c(F)cc3F)[C@H]1N(Cc1ccc(F)c(F)c1)C(=O)C2 | –
19 | 3.4 | 18 | – | – | CC12CCCC(/C=C/C(=O)NS(=O)(=O)c3ccc(F)c(F)c3)=C1N(Cc1ccc(Cl)cc1Cl)C(=O)C2 (configuration not stated) | –
20 | 2.2 | 16.3 | – | – | CC12CCCC(/C=C/C(=O)NS(=O)(=O)c3cc(Cl)c(Cl)s3)=C1N(Cc1cccc(Cl)c1)C(=O)C2 (configuration not stated) | –
21 | 29.9 | 308 | – | – | COC(=O)C12CCCC(/C=C/C(=O)NS(=O)(=O)c3cc(Cl)c(Cl)s3)=C1N(Cc1ccc(F)c(F)c1)C(=O)C2 (configuration not stated) | –
22 | 9.8 | 61.2 | 62 | 70 | CC12CCCC(/C=C/C(=O)NS(=O)(=O)c3cc(Cl)cc(Cl)c3)=C1N(Cc1ccc(Cl)cc1Cl)C(=O)C2 (configuration not stated) | –
23 | 15.2 | 21.2 | 64 | 70 | CC12CCCC(/C=C/C(=O)NS(=O)(=O)c3ccc(F)cc3)=C1N(Cc1ccc(Cl)cc1Cl)C(=O)C2 (configuration not stated) | –
24 | – | – | – | – | Cc1cn(Cc2ccc(F)c(F)c2)c2c(/C=C/C(=O)NS(=O)(=O)c3cc(F)c(F)cc3F)cc(F)cc12 | solubility [16]: < 40 µg/mL
25 | 4.3 | 5.8 | 50 | 49 | CC12CCCC(/C=C/C(=O)NS(=O)(=O)c3cc(F)c(F)cc3F)=C1N(Cc1cccc(Cl)c1Cl)C(=O)C2 (configuration not stated) | Activity [5]: inactive; IC50 [6]: 4.5 nM; Selectivity ratio (Homo sapiens [7]): > 1000; Selectivity ratio (Homo sapiens [8]): > 1000; Activity [9]: inactive; Activity [10]: inactive; Selectivity ratio (Homo sapiens [11]): > 1000; Selectivity ratio (Homo sapiens [12]): > 1000; IC50 [13]: 7400 nM
26 | 3.5 | 17.7 | 22 | 80 | CC12CCCC(/C=C/C(=O)NS(=O)(=O)c3cc(Cl)c(Cl)s3)=C1N(Cc1ccc(F)c(F)c1)C(=O)C2 (configuration not stated) | IC50 [6]: 5.2 nM
27 | 5.6 | 6.2 | 84 | 76 | COc1cccc(CN2C(=O)CC3(C)CCCC(/C=C/C(=O)NS(=O)(=O)c4cc(F)c(F)cc4F)=C23)c1 (configuration not stated) | –
28 | 4.4 | 6.6 | 69 | 80 | CC12CCCC(/C=C/C(=O)NS(=O)(=O)c3cc(Cl)c(Cl)s3)=C1N(Cc1cccc(Cl)c1Cl)C(=O)C2 (configuration not stated) | IC50 [6]: 1.7 nM
29 | 11.2 | 47.1 | – | – | COC(=O)C12CCCC(/C=C/C(=O)NS(=O)(=O)c3cc(F)c(F)cc3F)=C1N(Cc1ccc(Cl)cc1Cl)C(=O)C2 (configuration not stated) | –
30 | 5.6 | 62.4 | – | – | COc1cccc(CN2C(=O)CC3(C)CCCC(/C=C/C(=O)NS(=O)(=O)c4cc(F)cc(F)c4)=C23)c1 (configuration not stated) | –
